Results of several laboratories.
Protocols differ between the studies behind these lines.
Target: Serine/threonine-protein kinase PLK1 (PLK1, Homo sapiens, UniProt P53350)

Nc1nc(NC2CCCCC2)sc1C(=O)c1ccccc1 — remaining activity (enzyme activity; inhibitor; 10 µM): 82%
CCCOc1ccc(OC)c(F)c1C(=O)c1ccc(C(=O)N[C@@H]2CNC[C@H]2NC(=O)c2ccc3[nH]ncc3c2)cc1 — remaining activity (enzyme activity; inhibitor; 10 µM): 105%
Cc1nc(C2CCN(C(=O)c3ccc(OC(F)(F)F)cc3N)CC2)c2ncc(N3CCN(C)CC3)cc2n1 — remaining binding (cell-free assay; competition with immobilised ligand; 1 µM): 79%
CN(C)C1CCN(CC#Cc2nn(C3CCCC3)c3nc(NCc4ccccc4)ncc23)C1 (stereo not drawn) — inhibition (enzyme activity; inhibitor; FRET; 10 µM): -5%
COc1cc(Cl)c(C(=O)N[C@@H](CN[C@H]2CC[C@@H](N)CC2)Cc2ccc(C#N)cc2)cc1-c1ccc(CN[C@H](C)c2ccc(C)cc2)o1 — remaining activity (enzyme activity; inhibitor; 1 µM): 94%
Cn1cc(Cl)c2c(Oc3c(F)cc(Nc4cc(Cl)nc(N)n4)cc3F)ccnc21 — remaining binding (cell-free assay; competition with immobilised ligand; 0.1 µM): 83%
Oc1cccc(-c2nc(N3CCOCC3)c3oc4ncccc4c3n2)c1 — remaining activity (enzyme activity; inhibitor; 10 µM): 93%
Cc1ccc(C(=O)Nc2ccc(CN3CCN(C)CC3)c(C(F)(F)F)c2)cc1C#Cc1cnc2cccnn12 — remaining activity (enzyme activity; inhibitor; 23.5 nM): 96%
O=C(Nc1cccnn1)N1CC(C/C=C/c2cncc(Oc3ccc(C(F)(F)F)cn3)n2)C1 — remaining binding (cell-free assay; competition with immobilised ligand; 1 µM): 87%
O=C(Nc1cnn(-c2csc(C(=O)NC3COC3)c2)c1)Nc1c(F)cccc1Cl — remaining activity (enzyme activity; inhibitor; 5 µM): 95.5%
CCN(CC)CCNC(=O)c1c(C)[nH]c(/C=C2\C(=O)Nc3ccc(F)cc32)c1C — remaining signal (cell-free assay; 0.5 µM): 96.4%
O=C(NC[C@@H]1[C@H]2CN(C(=O)OCc3cc(C(F)(F)F)cc(C(F)(F)F)c3)C[C@@H]12)c1ccc2[nH]nnc2c1 — remaining binding (cell-free assay; competition with immobilised ligand; 1 µM): 100%
CSc1nc(C)c(-c2ccnc(Nc3ccc(N4CCOCC4)cc3)c2)[nH]1 — inhibition (enzyme activity; inhibitor; 10 µM): 6.3%
Cc1ccc(NC(=O)c2ccc(CN3CCN(C)CC3)cc2)cc1Nc1nc(-c2cccnc2)cs1 — remaining signal (cell-free assay; 0.5 µM): 101%
Cc1cnc(NC2CCOCC2)nc1-n1cnc(C(=O)NC(CN)c2cc(F)cc(Cl)c2)c1 (stereo not drawn) — remaining activity (enzyme activity; inhibitor; radiometric; 1 µM): 103%
COc1cc(Nc2cnc(C#N)c(O[C@H](C)CN(C)C)n2)ncc1-c1cnn(C)c1 — remaining activity (enzyme activity; inhibitor; radiometric; 1 µM): 88%
CC(C)CC(=O)N1CCc2nc(-c3ccc(Br)cc3)nc(N(C)Cc3ccccc3)c2C1 — remaining binding (cell-free assay; competition with immobilised ligand; 0.1 µM): 100%
CCN1CCN(Cc2ccc(NC(=O)c3ccc(C)c(Oc4ccnc5[nH]ccc45)c3)cc2C(F)(F)F)CC1 — inhibition (target engagement in cells; inhibitor; chemoproteomics; Huh-7; 1 µM): -16.2%
